Data on nine compounds can be found in ChEMBL document CHEMBL1146634, “Sulphonamide-based small molecule VLA-4 antagonists” (Bioorg Med Chem Lett, 2003).

For series [1], the target named is T1, Integrin alpha-4/beta-1 (Homo sapiens, UniProt P05556+P13612). Kind of series: Inhibition of CS-1 fragment binding to Very late antigen 4 expressed in Ramos cells in 10% fetal bovine serum(FBS). It is filed as cell-based.
The target in series [2] is T1, Integrin alpha-4/beta-1. Kind of series: Inhibition of CS-1 fragment binding to Very late antigen 4 (VLA-4) expressed in Ramos cells. In kind it is cell-based.
Series [3] has as its system Mus musculus. Kind of series: Reduction in eosinophil count in murine asthma model tested in vivo by po administration at a dose of 10 mg/kg (peroral). It is filed as functional. The procedure, abridged: (§1)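 Mice were ovalbumin-sensitized and challenged. Twenty-four hours after the final OVA challenge, they were exsanguinated and the right lung lavaged (0.4 mL saline ×3). Total BAL cells were counted, then the pelleted cells were smeared, stained with Discombe's fluid (eosin/acetone) and counterstained with 0.07% methylene blue for eosinophil counts. Inhibition is expressed relative to OVA-challenged animals.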

A short description of series [4]: Cmax in cynomolgus monkey by po administration. In kind it is ADME, organism-based. Conditions: cercopithecidae, in vivo. The arrangement: route oral.
Series [5] relates to Mus musculus. Kind of series: Inhibition of eosinophil infiltration in the murine asthma model tested in vivo by po administration at a dose of 10 mg/kg (peroral). It is filed as functional. An outline of the steps:
as §1

Series [6] is described as follows: Oral bioavailability in cynomolgus monkey. It is filed as ADME, organism-based, Macaca fascicularis. Conditions: in vivo.
The nature of series [7]: Pharmacokinetic property(Vdss) in cynomolgus monkey. It is filed as ADME, organism-based. Conditions: cercopithecidae, in vivo; read-out: Vdss.
Series [8] has as its system Mus musculus. The series is described as follows: Reduction in eosinophil count in murine asthma model tested in vivo by po administration at a dose of 25 mg/kg (peroral). In kind it is functional. The procedure, abridged: as §1
Series [9] in a line: Plasma clearance in cynomolgus monkey. In kind it is ADME, organism-based. Conditions: cercopithecidae.
Series [10] deals with Mus musculus. Kind of series: Inhibition of eosinophil infiltration in the murine asthma model tested in vivo by po administration at a dose of 25 mg/kg (peroral). It is filed as functional. An outline of the steps:
as §1

A short description of series [11]: Cmax in cynomolgus monkey by iv administration. In kind it is ADME, organism-based. The arrangement: route intravenous. Conditions: cercopithecidae, in vivo.
The subject of series [12] is Mus musculus. Kind of series: Inhibition of eosinophil infiltration in the murine asthma model tested in vivo at a dose of 10 mg/kg (intravenous). In kind it is functional. Conditions: route intranasal, in the assay text read “intranasal” for “intravenous”. The procedure, abridged: as §1
Series [13] can be described thus: Half-life period in cynomolgus monkey. It is filed as ADME. Conditions: cercopithecidae, in vivo.
Series [14] concerns Mus musculus. The series is described as follows: Reduction in eosinophil count in murine asthma model tested in vivo by at a dose of 10 mg/kg (intravenous). It is filed as functional. An outline of the steps:
as §1

Series [15] relates to Mus musculus. The series is described as follows: Inhibition of eosinophil infiltration in the murine asthma model tested in vivo at a dose of 5 mg/kg (intravenous). In kind it is functional. An outline of the steps:
as §1

The subject of series [16] is Mus musculus. The series is described as follows: Eosinophil count in murine asthma model tested in vivo at a dose of 5 mg/kg (intravenous).

T1 sequence (P05556 whole entry, the tested form may be a part): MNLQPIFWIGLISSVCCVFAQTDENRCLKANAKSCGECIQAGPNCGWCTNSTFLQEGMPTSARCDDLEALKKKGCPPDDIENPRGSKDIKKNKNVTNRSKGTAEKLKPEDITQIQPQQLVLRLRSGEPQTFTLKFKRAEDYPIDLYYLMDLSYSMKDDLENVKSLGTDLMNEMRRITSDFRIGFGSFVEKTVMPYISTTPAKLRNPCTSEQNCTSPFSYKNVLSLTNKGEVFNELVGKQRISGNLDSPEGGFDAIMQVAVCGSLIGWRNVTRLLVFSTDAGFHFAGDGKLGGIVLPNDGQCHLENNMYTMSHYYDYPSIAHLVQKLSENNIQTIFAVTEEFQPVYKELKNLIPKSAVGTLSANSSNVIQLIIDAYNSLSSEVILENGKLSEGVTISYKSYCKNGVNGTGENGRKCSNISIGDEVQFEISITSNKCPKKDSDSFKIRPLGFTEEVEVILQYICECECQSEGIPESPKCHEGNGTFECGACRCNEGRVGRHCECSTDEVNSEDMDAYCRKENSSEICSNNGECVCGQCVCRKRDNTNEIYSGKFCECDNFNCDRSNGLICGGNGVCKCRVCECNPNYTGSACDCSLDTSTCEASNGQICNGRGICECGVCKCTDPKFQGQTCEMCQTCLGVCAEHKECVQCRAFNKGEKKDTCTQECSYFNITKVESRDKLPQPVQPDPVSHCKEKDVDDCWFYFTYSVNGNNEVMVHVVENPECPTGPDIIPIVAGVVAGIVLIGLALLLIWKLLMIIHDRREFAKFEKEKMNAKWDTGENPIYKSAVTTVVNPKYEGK
T1 sequence (P13612 whole entry, the tested form may be a part): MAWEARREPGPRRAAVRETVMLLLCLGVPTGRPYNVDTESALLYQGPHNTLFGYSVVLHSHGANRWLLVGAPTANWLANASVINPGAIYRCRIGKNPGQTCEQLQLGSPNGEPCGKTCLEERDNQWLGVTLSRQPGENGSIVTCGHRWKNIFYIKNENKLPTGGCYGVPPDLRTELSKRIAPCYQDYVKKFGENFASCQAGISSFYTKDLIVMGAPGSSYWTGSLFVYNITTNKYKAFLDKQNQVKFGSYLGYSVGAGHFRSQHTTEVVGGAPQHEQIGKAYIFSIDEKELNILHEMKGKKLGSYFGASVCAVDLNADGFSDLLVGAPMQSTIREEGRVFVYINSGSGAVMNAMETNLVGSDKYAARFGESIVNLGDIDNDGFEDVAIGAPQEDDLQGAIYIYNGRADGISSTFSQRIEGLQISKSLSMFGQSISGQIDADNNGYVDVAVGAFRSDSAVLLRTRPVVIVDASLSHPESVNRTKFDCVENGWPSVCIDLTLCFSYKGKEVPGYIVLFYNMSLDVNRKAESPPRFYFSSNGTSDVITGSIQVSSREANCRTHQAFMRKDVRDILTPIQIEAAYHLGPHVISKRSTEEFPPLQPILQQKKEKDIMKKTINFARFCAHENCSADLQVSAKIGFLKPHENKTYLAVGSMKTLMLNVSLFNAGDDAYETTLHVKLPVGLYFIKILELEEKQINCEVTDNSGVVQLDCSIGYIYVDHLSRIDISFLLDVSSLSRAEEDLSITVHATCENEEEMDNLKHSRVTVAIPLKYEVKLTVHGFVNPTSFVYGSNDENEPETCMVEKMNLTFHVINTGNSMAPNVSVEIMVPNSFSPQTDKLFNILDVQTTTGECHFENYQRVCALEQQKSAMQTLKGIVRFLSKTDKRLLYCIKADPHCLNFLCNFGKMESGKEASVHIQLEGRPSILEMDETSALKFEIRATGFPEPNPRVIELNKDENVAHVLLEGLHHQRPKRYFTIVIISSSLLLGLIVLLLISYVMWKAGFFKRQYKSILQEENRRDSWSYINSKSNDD

As to `O=C(O)CN(CC(=O)N[C@@H](Cc1ccc(OCc2c(Cl)cccc2Cl)cc1)C(=O)O)S(=O)(=O)c1ccccn1`, the concentration for half-maximal inhibition (IC50) (in general, the concentration needed to halve the response being measured) is 10 nM at Integrin alpha-4/beta-1 [1] and 1.5 nM at Integrin alpha-4/beta-1 [2].

On to `O=C(O)CN(CC(=O)N[C@@H](Cc1ccc(OCc2c(Cl)cccc2Cl)cc1)C(=O)O)S(=O)(=O)c1ccccc1`, for which the EOS count with Mus musculus [3] is 2.67 10^5 cells; in the series with Mus musculus [8], 2.16 10^5 cells; with Mus musculus [14] it was 4.36 10^5 cells; with Mus musculus [16], 6.26 10^5 cells. Also, the Cmax (commonly the peak of the concentration-time curve) stood at 0.101 µg/mL in series [4] and 0.528 µg/mL in [11]. For the same compound, the EOS inhibition is 69% in the series on Mus musculus [5], 75% in the series with Mus musculus [10], 50% in the series on Mus musculus [12] and 28% in the series on Mus musculus [15]. For the same compound, the bioavailability – broadly, dose-corrected exposure relative to a reference, in per cent – in series [6] was 26.9%. Also, the Vd in series [7] was 0.303 L/kg. The IC50 on Integrin alpha-4/beta-1 [1] came out at 8 nM; at Integrin alpha-4/beta-1 [2], 0.6 nM. In addition, in series [9], the clearance (in general, a measure of how efficiently the substance is removed, as volume per time) came to 3.53 L/h/kg. For the same compound, the half-life (as a rule, the time needed for the level to fall by half in the phase considered) in [13] was found to be 6.6 min.

`CN([C@@H](CC(=O)O)C(=O)N[C@@H](Cc1ccc(OCc2c(Cl)cccc2Cl)cc1)C(=O)O)S(=O)(=O)c1ccccc1` had an IC50 on Integrin alpha-4/beta-1 [2] of 2 nM.

On to `O=C(O)CN(CC(=O)N[C@@H](Cc1ccc(OCc2c(Cl)cccc2Cl)cc1)C(=O)O)S(=O)(=O)c1cccs1`, for which the IC50 on Integrin alpha-4/beta-1 [1] was 10 nM; on Integrin alpha-4/beta-1 [2], 0.8 nM.

For the compound `O=C(O)CN(CC(=O)N[C@@H](Cc1ccc(OCc2c(Cl)cccc2Cl)cc1)C(=O)O)S(=O)(=O)c1ccc(F)cc1`, the IC50 at Integrin alpha-4/beta-1 [1] worked out at 10 nM; on Integrin alpha-4/beta-1 [2] it was 0.7 nM.

Turning to `CN([C@@H](CCC(=O)O)C(=O)N[C@@H](Cc1ccc(OCc2c(Cl)cccc2Cl)cc1)C(=O)O)S(=O)(=O)c1ccc2ccccc2c1`, the IC50 at Integrin alpha-4/beta-1 [2] amounted to 1 nM.

Compound `O=C(O)CC[C@H](NS(=O)(=O)c1ccc2ccccc2c1)C(=O)N[C@@H](Cc1ccccc1)C(=O)O` had an IC50 on Integrin alpha-4/beta-1 [2] of 180 nM.

For `O=C(O)CC[C@H](NS(=O)(=O)c1ccc2ccccc2c1)C(=O)N[C@@H](Cc1ccc(OCc2c(Cl)cccc2Cl)cc1)C(=O)O`, the IC50 at Integrin alpha-4/beta-1 [2] was found to be 2 nM.

As for `CN([C@@H](CCC(=O)O)C(=O)N[C@@H](Cc1ccc(OCc2c(Cl)cccc2Cl)cc1)C(=O)O)S(=O)(=O)c1ccccc1`, the results for the IC50 on Integrin alpha-4/beta-1 [1] and at Integrin alpha-4/beta-1 [2] were 2 nM and 0.1 nM, respectively.
